According to ChEMBL document CHEMBL1132278, “Discovery of novel antitumor sulfonamides targeting G1 phase of the cell cycle” (J Med Chem, 1999):
In brackets after ≈: the same amount, converted by molar mass.

Columns and labels:
Format in all cases: functional, cell-based
[1] = test system: MC-38; assay: In vitro antiproliferative activity against colon 38 murine adenocarcinoma; details: Mus musculus
Procedure, shortened: (§1)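 RPMI1640 with 10% FBS; seeded at 2.5×10³ cells/well for KB and colon 38, 1.25×10³ cells/well for P388; preincubated 24 h at 37 °C, 5% CO2. DMSO stocks were diluted 3-fold serially in medium, with 200 μg/mL the top dilution. Exposure was continuous for 3 days, then MTT for 1–2 h. Formazan was read in DMSO at 540/660 nm, and IC50 was taken by least squares.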

[2] = test system: KB; assay: Antiproliferative activity against KB human nasopharynx carcinoma in vitro; procedure, shortened: as §1
[3] = test system: P388; assay: Antiproliferative activity against P388 murine leukemia in vitro; details: Mus musculus; procedure, shortened: as §1

Compound	IC50 [1]	IC50 [2]	IC50 [3]
N#Cc1ccccc1S(=O)(=O)Nc1cccc2c(C#N)c[nH]c12	2.8 mg/L (≈ 8.69 µM)	61 mg/L (≈ 189 µM)	14 mg/L (≈ 43.4 µM)
CS(=O)(=O)Nc1cccc(S(=O)(=O)Nc2cccc3c(Cl)c[nH]c23)c1	1.5 mg/L (≈ 3.75 µM)	26 mg/L (≈ 65 µM)	4.8 mg/L (≈ 12 µM)
COc1ccc(S(=O)(=O)Nc2cccc3c(C#N)c[nH]c23)cc1	0.17 mg/L (≈ 0.519 µM)	1.4 mg/L (≈ 4.28 µM)	0.17 mg/L (≈ 0.519 µM)
CS(=O)(=O)Nc1ccccc1S(=O)(=O)Nc1cccc2c(Cl)c[nH]c12	45 mg/L (≈ 113 µM)	18 mg/L (≈ 45 µM)	18 mg/L (≈ 45 µM)
N#Cc1cccc(S(=O)(=O)Nc2cccc3c(C#N)c[nH]c23)c1	0.09 mg/L (≈ 0.279 µM)	8.2 mg/L (≈ 25.4 µM)	0.2 mg/L (≈ 0.62 µM)
O=C(O)c1ccc(S(=O)(=O)Nc2cccc3c(Cl)c[nH]c23)cc1	> 100 mg/L	> 100 mg/L	> 100 mg/L
NC(=O)c1ccc(S(=O)(=O)Nc2cccc3c(Cl)c[nH]c23)cc1	0.19 mg/L (≈ 0.543 µM)	21 mg/L (≈ 60 µM)	0.87 mg/L (≈ 2.49 µM)
CS(=O)(=O)Nc1ccc(S(=O)(=O)Nc2cccc3c(C#N)c[nH]c23)cc1	1.2 mg/L (≈ 3.07 µM)	15 mg/L (≈ 38.4 µM)	3.5 mg/L (≈ 8.96 µM)
CS(=O)(=O)Nc1ccc(S(=O)(=O)Nc2cccc3c(Cl)c[nH]c23)cc1	0.26 mg/L (≈ 0.65 µM)	12 mg/L (≈ 30 µM)	1.6 mg/L (≈ 4 µM)
NS(=O)(=O)Cc1ccc(S(=O)(=O)Nc2cccc3c(Cl)c[nH]c23)cc1	0.12 mg/L (≈ 0.3 µM)	13 mg/L (≈ 32.5 µM)	0.15 mg/L (≈ 0.375 µM)
Cc1ccc(S(=O)(=O)Nc2cccc3cc[nH]c23)cc1	2.4 mg/L (≈ 8.38 µM)	2.2 mg/L (≈ 7.68 µM)	4.3 mg/L (≈ 15 µM)
COc1ccc(S(=O)(=O)Nc2cccc3c(Cl)c[nH]c23)cc1	0.2 mg/L (≈ 0.594 µM)	0.55 mg/L (≈ 1.63 µM)	0.76 mg/L (≈ 2.26 µM)
Nc1ccc(S(=O)(=O)Nc2cccc3cc[nH]c23)cc1	6.1 mg/L (≈ 21.2 µM)	36 mg/L (≈ 125 µM)	14 mg/L (≈ 48.7 µM)
Nc1ccc(S(=O)(=O)Nc2cccc3c(Cl)c[nH]c23)cc1	0.23 mg/L (≈ 0.715 µM)	10 mg/L (≈ 31.1 µM)	0.81 mg/L (≈ 2.52 µM)
N#Cc1ccc(S(=O)(=O)Nc2cccc3c(Cl)c[nH]c23)cc1	0.13 mg/L (≈ 0.392 µM)	11 mg/L (≈ 33.2 µM)	1.4 mg/L (≈ 4.22 µM)
COc1ccc(S(=O)(=O)Nc2cccc3cc[nH]c23)cc1	1.5 mg/L (≈ 4.96 µM)	0.67 mg/L (≈ 2.22 µM)	1.1 mg/L (≈ 3.64 µM)
O=S(=O)(Nc1cccc2cc[nH]c12)c1ccc(Cl)cc1	7 mg/L (≈ 22.8 µM)	6 mg/L (≈ 19.6 µM)	6 mg/L (≈ 19.6 µM)
CNS(=O)(=O)c1ccc(S(=O)(=O)Nc2cccc3c(Cl)c[nH]c23)cc1	0.24 mg/L (≈ 0.6 µM)	15 mg/L (≈ 37.5 µM)	0.9 mg/L (≈ 2.25 µM)
N#Cc1ccc(S(=O)(=O)Nc2cccc3cc[nH]c23)cc1	1.8 mg/L (≈ 6.05 µM)	8.5 mg/L (≈ 28.6 µM)	4.2 mg/L (≈ 14.1 µM)
N#Cc1c[nH]c2c(NS(=O)(=O)c3ccc(C(N)=O)cc3)cccc12	0.68 mg/L (≈ 2 µM)	15 mg/L (≈ 44.1 µM)	2.5 mg/L (≈ 7.35 µM)
N#Cc1ccc(S(=O)(=O)Nc2cccc3c(C#N)c[nH]c23)cc1	0.12 mg/L (≈ 0.372 µM)	33 mg/L (≈ 102 µM)	0.53 mg/L (≈ 1.64 µM)
N#Cc1c[nH]c2c(NS(=O)(=O)c3ccc(C(=O)O)cc3)cccc12	> 100 mg/L	> 100 mg/L	> 100 mg/L
N#Cc1c[nH]c2c(NS(=O)(=O)c3ccc(N)cc3)cccc12	0.28 mg/L (≈ 0.896 µM)	4.4 mg/L (≈ 14.1 µM)	0.72 mg/L (≈ 2.31 µM)
COc1ccc(S(=O)(=O)Nc2cccnc2Nc2ccc(O)cc2)cc1 [ABT-751]	–	–	0.32 mg/L (≈ 0.862 µM)
NS(=O)(=O)c1ccc(S(=O)(=O)Nc2cccc3c(Cl)c[nH]c23)cc1 [INDISULAM]	0.1 mg/L (≈ 0.259 µM)	4.4 mg/L (≈ 11.4 µM)	0.45 mg/L (≈ 1.17 µM)
